This note sets out measurements from publication PMC5896753 (ACS chemical biology, 2017).

The subject of series [1] is Neu7 astrocytes. Nature of the series: cell-surface CS-E expression, immunostaining with CS-E-specific antibody. Format: cell-based. An outline of the steps: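 Neu7 astrocytes were treated with test compound, with chlorate as comparator. Cells were co-stained with a CS-E-specific antibody and the nuclear stain DAPI, and average anti-CS-E fluorescence per condition was quantified from images. Mean ± S.E.M. of three experiments, 20-100 cells per experiment.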

Series [2] deals with Neu7 astrocytes. Nature of the series: disaccharide composition of secreted CSPGs. The format is cell-based.
In series [3] the target is T1, Chst15 (Homo sapiens, UniProt Q7LFX5).
T1 sequence (Q7LFX5 1-561): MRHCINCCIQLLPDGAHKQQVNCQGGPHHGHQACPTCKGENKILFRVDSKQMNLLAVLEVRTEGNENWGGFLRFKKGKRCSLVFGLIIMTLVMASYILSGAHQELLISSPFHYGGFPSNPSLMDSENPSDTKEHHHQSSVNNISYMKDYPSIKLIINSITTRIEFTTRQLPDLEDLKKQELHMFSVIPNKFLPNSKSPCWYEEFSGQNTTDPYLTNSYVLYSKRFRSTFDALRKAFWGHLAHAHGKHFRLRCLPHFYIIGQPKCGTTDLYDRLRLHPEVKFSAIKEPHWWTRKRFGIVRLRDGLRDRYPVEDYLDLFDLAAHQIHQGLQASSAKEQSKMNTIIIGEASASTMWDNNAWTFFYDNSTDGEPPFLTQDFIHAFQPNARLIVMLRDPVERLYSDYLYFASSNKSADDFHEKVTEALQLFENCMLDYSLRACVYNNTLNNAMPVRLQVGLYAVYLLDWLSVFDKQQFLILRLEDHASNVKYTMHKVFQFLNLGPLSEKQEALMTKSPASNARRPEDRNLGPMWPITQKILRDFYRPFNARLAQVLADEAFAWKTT
As to the kind of experiment: [35S]-labeling assay. Format: biochemical. Conditions: 25 μM of inhibitor; normalized to the inhibition by compound 19; three independent measurements.

In series [4] the target is T1, Chst15. As to the kind of experiment: enzyme-coupled fluorescence assay. The format is biochemical.
The next series deals with Sult1c1. As to the kind of experiment: Sult1c1 counter-screen. The following applies: concentrations tested 3-100 μM. The format is biochemical.
Series [5] concerns the target T1, Chst15. As to the kind of experiment: sulfotransferase specificity panel. Format: biochemical.
Series [6] deals with T2, chondroitin 4-O-sulfotransferase Chst11 (Homo sapiens, UniProt Q9NPF2).
T2 sequence (Q9NPF2 1-352): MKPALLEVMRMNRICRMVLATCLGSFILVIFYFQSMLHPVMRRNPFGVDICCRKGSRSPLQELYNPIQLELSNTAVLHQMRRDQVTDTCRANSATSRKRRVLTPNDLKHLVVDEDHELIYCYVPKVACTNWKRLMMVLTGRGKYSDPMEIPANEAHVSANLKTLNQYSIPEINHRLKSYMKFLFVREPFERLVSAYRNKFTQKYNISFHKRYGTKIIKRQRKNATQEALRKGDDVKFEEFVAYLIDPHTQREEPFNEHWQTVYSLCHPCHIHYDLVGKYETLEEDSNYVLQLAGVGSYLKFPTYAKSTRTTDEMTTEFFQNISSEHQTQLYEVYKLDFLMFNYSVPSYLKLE
As to the kind of experiment: sulfotransferase specificity panel. Format: biochemical.

Series [7] deals with T3, chondroitin 2-O-sulfotransferase Ust (Homo sapiens, UniProt Q9Y2C2).
T3 sequence (Q9Y2C2 1-406): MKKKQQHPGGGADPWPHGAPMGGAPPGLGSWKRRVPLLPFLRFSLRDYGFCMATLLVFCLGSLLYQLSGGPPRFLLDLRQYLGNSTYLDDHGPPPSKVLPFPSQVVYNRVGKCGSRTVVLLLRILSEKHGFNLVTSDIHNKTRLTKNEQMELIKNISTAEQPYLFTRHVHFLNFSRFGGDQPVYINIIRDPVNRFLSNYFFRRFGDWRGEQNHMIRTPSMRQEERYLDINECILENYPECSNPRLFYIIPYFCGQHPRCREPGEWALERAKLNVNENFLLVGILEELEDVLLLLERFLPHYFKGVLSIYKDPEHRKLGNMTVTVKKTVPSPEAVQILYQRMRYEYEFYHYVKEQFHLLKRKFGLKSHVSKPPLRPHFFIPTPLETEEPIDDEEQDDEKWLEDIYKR
Nature of the series: sulfotransferase specificity panel. Format: biochemical.

Series [8] concerns the target heparan 3-O-sulfotransferase Hs3st1 (Homo sapiens, UniProt O14792). As to the kind of experiment: sulfotransferase specificity panel. The format is biochemical.
The target in another series is T4, Sult1e1 (Homo sapiens, UniProt P49888).
T4 sequence (P49888 1-294): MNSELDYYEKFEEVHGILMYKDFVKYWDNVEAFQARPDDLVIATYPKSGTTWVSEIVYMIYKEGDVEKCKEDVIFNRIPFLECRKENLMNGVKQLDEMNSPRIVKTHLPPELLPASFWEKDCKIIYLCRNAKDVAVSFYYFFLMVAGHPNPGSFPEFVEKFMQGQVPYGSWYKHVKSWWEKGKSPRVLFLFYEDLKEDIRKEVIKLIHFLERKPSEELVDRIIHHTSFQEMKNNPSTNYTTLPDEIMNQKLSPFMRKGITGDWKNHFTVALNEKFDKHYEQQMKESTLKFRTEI
Nature of the series: sulfotransferase specificity panel. The format is biochemical.

Another series has as its target T5, Sult2b1a (Homo sapiens, UniProt O00204).
T5 sequence (O00204 1-350 isoform O00204-2): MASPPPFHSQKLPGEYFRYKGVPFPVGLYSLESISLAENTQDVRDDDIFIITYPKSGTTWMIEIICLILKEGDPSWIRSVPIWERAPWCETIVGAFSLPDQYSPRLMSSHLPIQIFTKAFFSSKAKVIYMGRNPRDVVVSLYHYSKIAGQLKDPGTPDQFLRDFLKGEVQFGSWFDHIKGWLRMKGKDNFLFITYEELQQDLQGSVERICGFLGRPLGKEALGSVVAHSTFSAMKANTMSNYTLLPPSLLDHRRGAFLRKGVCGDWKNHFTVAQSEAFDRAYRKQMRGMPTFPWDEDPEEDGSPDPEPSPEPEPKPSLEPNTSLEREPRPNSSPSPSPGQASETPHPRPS
As to the kind of experiment: sulfotransferase specificity panel. The format is biochemical.

The next series deals with T6, Sult2b1b (Homo sapiens, UniProt O00204).
T6 sequence (O00204 1-365): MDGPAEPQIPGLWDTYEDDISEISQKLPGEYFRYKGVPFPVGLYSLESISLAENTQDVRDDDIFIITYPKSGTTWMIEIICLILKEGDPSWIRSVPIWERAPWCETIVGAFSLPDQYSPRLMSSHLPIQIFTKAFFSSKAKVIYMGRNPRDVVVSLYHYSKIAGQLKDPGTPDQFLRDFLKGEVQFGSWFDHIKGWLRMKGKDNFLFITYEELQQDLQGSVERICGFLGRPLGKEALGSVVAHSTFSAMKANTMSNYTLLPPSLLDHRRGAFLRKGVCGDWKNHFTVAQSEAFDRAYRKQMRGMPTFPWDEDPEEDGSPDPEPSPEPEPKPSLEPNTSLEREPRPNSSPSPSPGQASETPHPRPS
Nature of the series: sulfotransferase specificity panel. The format is biochemical.

Series [9] deals with T1, Chst15. As to the kind of experiment: pre-incubation and ten-fold dilution experiments. The format is biochemical.
The test system of the next series is NIH3T3 fibroblasts. Nature of the series: CS-E expression in fibroblasts. The format is cell-based.
For a further series, the system named is DRG neurons. Nature of the series: in vitro CSPG boundary assay. The following applies: CSPGs from treated vs untreated Neu7 astrocytes. The format is cell-based, rat. An outline of the steps: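 Boundary assay: purified CSPGs from Neu7 astrocytes treated with or without test compound were mixed with Texas Red dye and spotted onto glass coverslips. DRG neurons were plated on the coverslips, and the percentage of neurites crossing the CSPG boundary was scored. Mean ± S.E.M. from five experiments, 20-40 cells each.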

Series [10] in a line: liver microsome stability. The following applies: human. The format is in vitro ADME. For orientation: Liver microsomes are vesicles of endoplasmic reticulum, rich in cytochrome P450 enzymes.
Series [11] can be described thus: liver microsome stability. Format: in vitro ADME. The following applies: mouse.
Series [12] in a line: liver microsome stability. The format is in vitro ADME. The following applies: rat.
Series [13] is described as follows: in vivo pharmacokinetics after intravenous injection. On the set-up: species or system rats. The following applies: rat, 3 mg/kg.
Where [14] appears, read: high concentrations of sodium chlorate, compared to untreated cells.

heparan 3-O-sulfotransferase Hs3st1, sequence (O14792 21-307): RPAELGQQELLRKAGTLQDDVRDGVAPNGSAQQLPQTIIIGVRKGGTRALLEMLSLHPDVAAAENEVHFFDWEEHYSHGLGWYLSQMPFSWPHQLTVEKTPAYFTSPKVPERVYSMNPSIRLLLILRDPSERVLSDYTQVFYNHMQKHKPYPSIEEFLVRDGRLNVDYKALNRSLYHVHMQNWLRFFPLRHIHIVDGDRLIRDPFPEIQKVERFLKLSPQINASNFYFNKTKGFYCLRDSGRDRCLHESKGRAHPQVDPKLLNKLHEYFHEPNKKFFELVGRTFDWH

Turning to `[Na+].[O-][Cl+2]([O-])[O-]` [sodium chlorate], the “cell-surface CS-E expression” value in the series on Neu7 astrocytes [1] (doses as high as 25 mM, compared to 34) is “did not reduce CS-E levels to as large an extent”. For the same compound, in the series with Neu7 astrocytes [2] (setting [14]), the “decrease in CS-E of secreted CSPGs” value is 31.6 ± 10.9% and the “increase in uCS of secreted CSPGs” value worked out at 39.7 ± 15.6%.
Usually Ki stands for a dissociation constant, usually derived from enzyme kinetics or from competition with a known ligand. Read a high Ki as a looser hold on the target. Broadly, the IC50 is the midpoint of a concentration-inhibition curve. High values mean lower potency, low ones higher potency. Usually clearance stands for the rate of elimination divided by the concentration. Lower therefore signals a low capacity for elimination. The half-life is how long it takes for the measured level to halve. Low values mean rapid decline, high ones slow decline. As to `COc1cc(/C=C(\C#N)C(=O)Nc2ccc(Cl)cc2Cl)cc(Br)c1O` [Compound 34], the “Relative Inhibition” value at Chst15 [3] amounted to 1.35 ± 0.12. Further, the mode of inhibition result is “mixed mode of inhibition” at Chst15 [4] (CS-A substrate concentration varied) and “competitive mode of inhibition” on Chst15 [4] (PAPS concentration varied, fixed CS-A (10 mM)). For the same compound, the Ki at Chst15 [4] (CS-A substrate concentration varied, pseudo first-order PAPS concentration) was 1430 nM; on Chst15 [4] (PAPS concentration varied, fixed CS-A acceptor substrate (10 mM)), 770 nM. The “activity against Sult1c1” value in the series with Sult1c1 is listed as “no activity”. For the same compound, the IC50 against Chst15 [5] fell in the range of 2000 to 2500 nM; in [6], 2000 to 2500 nM; in series [7], 2000 to 2500 nM; in [8] it was 2000 to 2500 nM; against Sult1e1 it was 19000 to 42000 nM; against Sult2b1a, 19000 to 42000 nM. Moreover, the IC50 at Sult2b1b lay in the range of 19000 to 42000 nM. The “specificity for GAG sulfotransferases compared to cytosolic sulfotransferases” value on Chst15 [5] (GAG vs cytosolic sulfotransferases) is 8- to 18 fold. Also, at Chst15 [9] (inhibitor pre-incubated with Chst15 for various lengths of time), the “effect of pre-incubation time on Chst15 inhibition” value is listed as “Longer pre-incubation times lead to greater inhibition of the enzyme”. Also, the “Chst15 activity in ten-fold dilution experiments” value at Chst15 [9] (up to 100 μM of 34) is given as “rapidly restored”. For the same compound, in the series on Neu7 astrocytes [1] (10 μM or 25 μM), the “cell-surface CS-E expression” value is recorded as “significant, dose-dependent decrease”. Besides, the CS-E expression result in the series on NIH3T3 fibroblasts is recorded as “significant loss of CS-E expression”. For the same compound, the inhibition at 25 µM in the series on Neu7 astrocytes [2] (Astrocyte, read-out: reduction in the CS-E sulfation motif on secreted CSPGs) worked out at 67.8 ± 10.9%. The “neurite crossing of CSPG boundary” value in the series on DRG neurons is listed as “crossed more freely”. In addition, the “stability in liver microsomes based on intrinsic clearance” value in series [10], in [11] and in [12] was “good stability” each time. In addition, the clearance in series [13] is 21 mL/min/kg. This compound also had a half-life in series [13] of 1.6 h.
